Here are results for 18 compounds from ChEMBL document CHEMBL4257457, “N-Heterocyclic borneol derivatives as inhibitors of Marburg virus glycoprotein-mediated VSIV pseudotype entry” (Medchemcomm, 2017).

Each structure is given as a SMILES string. Bounds are passed on as bounds.

One data set has as its system HEK293. Put plainly: Cytotoxicity against HEK293 cells assessed as reduction in cell viability after 48 hrs by MTT assay. In kind it is cell-based. To be noted: human, hek293, 48 h. The method, boiled down:
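HEK293 target cells were exposed to the compounds and viability was read by MTT assay.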

Data set [1] can be described thus: Selectivity index, ratio of CC50 for HEK293 cells to IC50 for Marburg virus envelope glycoprotein-mediated cell entry in rVSIV-deltaG-MarV-GP pseuotype virus infected HEK293 cells. To be noted: human, read-out: Ratio CC50/IC50. Type of data set: toxicity. The method, boiled down:
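Selectivity index is CC50 divided by IC50 against the MARV-GP pseudotype. CC50 came from an MTT assay on HEK293 cells. For IC50, HEK293 cells were infected with rVSIV-ΔG-MarV-GP with or without compound, across a low-toxicity concentration range chosen from CC50. The luciferase signal was read 24 h post-infection.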

The nature of data set [2]: Selectivity ratio of IC50 for Marburg virus envelope glycoprotein-mediated cell entry in rVSIV-deltaG-MarV-GP pseuotype virus infected HEK293 cells to IC50 for Vesicular stomatitis Indiana virus envelope glycoprotein-mediated cell entry in rVSIV-deltaG-G pseudotype virus infected HEK293 cells. In short, it runs like this:
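Specificity coefficient is IC50 for rVSIV-ΔG-MarV-GP divided by IC50 for rVSIV-ΔG-G. Each IC50 came from HEK293 cells infected with that pseudotype (same VSIV capsid, different glycoprotein) with or without compound, at low-toxicity concentrations. Transduced luciferase was measured 24 h post-infection.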

Regarding `CC1(C)[C@H]2CC[C@]1(C)[C@H](OC(=O)CCN1CCCCC1)C2`, the CC50 in the data set with HEK293 was 302 µM. Also, the selectivity ratio in data set [1] came out at 35. Further, the Ratio IC50 in data set [2] came out at 14.

`CC1(C)[C@H]2CC[C@]1(C)[C@H](OC(=O)CCN1CCNCC1)C2`: the CC50 in the data set on HEK293 came out at 207 µM. For the same compound, in data set [1], the selectivity ratio was 21. The Ratio IC50 in data set [2] was determined as 10.

Regarding `CN1CCN(CCC(=O)O[C@@H]2C[C@@H]3CC[C@@]2(C)C3(C)C)CC1`, the CC50 in the data set with HEK293 was 421 µM. Also, the selectivity ratio in data set [1] came to 20. Also, the Ratio IC50 in data set [2] is 16.

With `CC1(C)[C@H]2CC[C@]1(C)[C@H](OC(=O)CCN1CCOCC1)C2`, the CC50 with HEK293 is 406 µM. In data set [1], the selectivity ratio was determined as 5. Moreover, the Ratio IC50 in data set [2] was determined as 3.

For the compound `CC1(C)[C@H]2CC[C@]1(C)[C@H](OC(=O)CN1CCCC1)C2`, the cytotoxic concentration (CC50) in the data set with HEK293 stood at 480 µM. Also, in data set [1], the selectivity ratio was determined as 9. In addition, the Ratio IC50 in data set [2] was 5.

Regarding `COc1ccc(CCN(C)CCCC(C#N)(c2ccc(OC)c(OC)c2)C(C)C)cc1OC` (configuration not stated), the CC50 in the data set on HEK293 was determined as 280 µM.

Take `CC1(C)[C@H]2CC[C@]1(C)[C@H](O)C2` [(-)-BORNEOL]: the CC50 in the data set with HEK293 was more than 3000 µM. Also, in data set [1], the selectivity ratio is more than 14. The Ratio IC50 in data set [2] was more than 3.

`CCN1CCN(CCC(=O)O[C@@H]2C[C@@H]3CC[C@@]2(C)C3(C)C)CC1`: in the data set on HEK293, the CC50 was 474 µM. For the same compound, the selectivity ratio in data set [1] is 47. In addition, the Ratio IC50 in data set [2] stood at 11.

As to `CC1CCN(CCC(=O)O[C@@H]2C[C@@H]3CC[C@@]2(C)C3(C)C)CC1`, the CC50 in the data set with HEK293 worked out at 215 µM. Further, in data set [1], the selectivity ratio was 60. Further, in data set [2], the Ratio IC50 amounted to 34.

As for `CC1(C)[C@H]2CC[C@]1(C)[C@H](OC(=O)CN1CCCCC1)C2`, the CC50 in the data set with HEK293 came out at 321 µM. The selectivity ratio in data set [1] was found to be 4. Moreover, the Ratio IC50 in data set [2] came to 1.

Turning to `CC1(C)[C@H]2CC[C@]1(C)[C@H](OC(=O)CN1CCNCC1)C2`, in the data set on HEK293, the CC50 was 361 µM. Moreover, the selectivity ratio in data set [1] was determined as 18. The Ratio IC50 in data set [2] stood at 3.

For `CCN1CCN(CC(=O)O[C@@H]2C[C@@H]3CC[C@@]2(C)C3(C)C)CC1`, the CC50 in the data set with HEK293 stood at 859 µM. In addition, in data set [1], the selectivity ratio was determined as 29. For the same compound, the Ratio IC50 in data set [2] amounted to 15.

For the compound `CC1(C)[C@H]2CC[C@]1(C)[C@H](OC(=O)CN1CCOCC1)C2`, in the data set with HEK293, the CC50 amounted to 1280 µM. For the same compound, in data set [1], the selectivity ratio turned out to be 5. In addition, the Ratio IC50 in data set [2] is 1.

For the compound `CCCCN(CCCC)CC(=O)O[C@@H]1C[C@@H]2CC[C@@]1(C)C2(C)C`, in the data set on HEK293, the 50% cytotoxic concentration (CC50) was found to be 73 µM. Further, in data set [1], the selectivity ratio stood at 6. Besides, in data set [2], the Ratio IC50 stood at 2.

As to `CC1(C)[C@H]2CC[C@]1(C)[C@H](OC(=O)CCN1CCCC1)C2`, the CC50 with HEK293 turned out to be 684 µM. Besides, the selectivity ratio in data set [1] amounted to 59. Further, the Ratio IC50 in data set [2] worked out at 2.

On to `CCCCN(CCCC)CCC(=O)O[C@@H]1C[C@@H]2CC[C@@]1(C)C2(C)C`, for which the cytotoxic concentration (CC50) in the data set on HEK293 amounted to 86 µM. Besides, the selectivity ratio in data set [1] was determined as 15. The Ratio IC50 in data set [2] is 8.

Take `CC1CCN(CC(=O)O[C@@H]2C[C@@H]3CC[C@@]2(C)C3(C)C)CC1`: the CC50 in the data set with HEK293 was found to be 240 µM. In addition, in data set [1], the selectivity ratio amounted to 9. Moreover, the Ratio IC50 in data set [2] turned out to be 3.

As for `CN1CCN(CC(=O)O[C@@H]2C[C@@H]3CC[C@@]2(C)C3(C)C)CC1`, the 50% cytotoxic concentration (CC50) in the data set on HEK293 is 637 µM. The selectivity ratio in data set [1] was 14. Moreover, the Ratio IC50 in data set [2] was 4.

What is called CC50 is the concentration at which the toxic effect on the cells reaches its halfway point.
